Experiments:
MCF7 [1] = test: Antiproliferative activity against human MCF7 cells after 72 hrs relative to 1-alpha,25-(OH)2-D3; format: functional
In short: (§1)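 MCF-7 breast cancer cells (ATCC) incubated 72 h with a range of concentrations of analogues, reference 1α,25-(OH)2-D3 or vehicle. Proliferation read as [3H]thymidine incorporation.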

MCF7 [2] = test: Antiproliferative activity against human MCF7 cells at 1 uM after 72 hrs relative to 1-alpha,25-(OH)2-D3; format: functional; conditions: MCF7, 72 h; in short: as §1
[3] = molecular target: T1, Vitamin D3 receptor (Sus scrofa) (UniProt A3RGC1); test: Displacement of [3H]1-alpha,25-(OH)2-D3 from VDR in pig intestinal mucosa relative to 1-alpha,25-(OH)2-D3; format: tissue-based
T1 sequence (whole entry): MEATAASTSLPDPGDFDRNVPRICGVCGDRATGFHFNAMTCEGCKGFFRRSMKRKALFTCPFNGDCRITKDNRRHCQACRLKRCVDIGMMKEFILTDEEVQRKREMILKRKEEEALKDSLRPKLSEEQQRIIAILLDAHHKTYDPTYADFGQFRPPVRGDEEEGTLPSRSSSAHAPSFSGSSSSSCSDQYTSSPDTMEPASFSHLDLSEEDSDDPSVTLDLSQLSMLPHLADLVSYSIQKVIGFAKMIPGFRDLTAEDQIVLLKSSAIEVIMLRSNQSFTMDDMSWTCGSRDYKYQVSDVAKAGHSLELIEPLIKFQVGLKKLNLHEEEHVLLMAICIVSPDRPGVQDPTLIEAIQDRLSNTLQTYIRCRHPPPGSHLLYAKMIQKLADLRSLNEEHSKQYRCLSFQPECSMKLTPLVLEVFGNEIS
In short: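 Competitive binding using high-speed supernatant of intestinal mucosa homogenates from normal pigs, competing against [3H]-1α,25-(OH)2-D3. Relative affinity taken from the concentration displacing 50% of tracer, with 1α,25-(OH)2-D3 set at 100%.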

[4] = molecular target: T2, Vitamin D-binding protein (Homo sapiens) (UniProt P02774); test: Binding affinity to human DBP relative to 1-alpha,25-(OH)2-D3
T2 sequence (whole entry): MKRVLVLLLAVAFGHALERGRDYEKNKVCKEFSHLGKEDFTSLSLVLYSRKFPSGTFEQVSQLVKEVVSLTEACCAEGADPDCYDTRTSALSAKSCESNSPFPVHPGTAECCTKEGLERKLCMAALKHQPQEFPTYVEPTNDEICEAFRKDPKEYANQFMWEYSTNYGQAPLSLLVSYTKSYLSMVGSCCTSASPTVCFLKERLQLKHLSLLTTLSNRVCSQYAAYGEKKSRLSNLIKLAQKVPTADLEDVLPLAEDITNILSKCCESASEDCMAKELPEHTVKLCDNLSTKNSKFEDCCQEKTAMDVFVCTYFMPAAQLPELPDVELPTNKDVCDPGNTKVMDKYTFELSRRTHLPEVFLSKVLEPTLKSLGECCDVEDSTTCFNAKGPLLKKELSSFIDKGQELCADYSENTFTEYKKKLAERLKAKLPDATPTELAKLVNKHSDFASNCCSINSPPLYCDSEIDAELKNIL

C[C@H](CCCC(C)(C)O)[C@H]1CC[C@H]2C(/C=C\C3=C[C@@H](O)[C@H](O)[C@H](O)C3)=CCC[C@]12C
Activity (MCF7 [1]): 6% | inhibition at 1 µM (MCF7 [2]): 70% | Activity [3]: 2% | Activity [4]: 8%

C[C@H](CCCC(C)(C)O)[C@H]1CC[C@H]2C(/C=C\C3=C[C@H](O)[C@@H](O)[C@H](O)C3)=CCC[C@]12C
Activity (MCF7 [1]): 0% | Activity [3]: < 0.1% | Activity [4]: 2%

C[C@H](CCCC(C)(C)O)[C@H]1CC[C@H]2C(/C=C\C3=C[C@@H](O)[C@@H](O)[C@H](O)C3)=CCC[C@]12C
Activity (MCF7 [1]): 2% | Activity [3]: 0.2% | Activity [4]: 4%

C[C@H](CCCC(C)(C)O)[C@H]1CC[C@H]2C(/C=C\C3=C[C@@H](O)[C@@H](O)[C@@H](O)C3)=CCC[C@]12C
Activity (MCF7 [1]): 0% | Activity [3]: < 0.1% | Activity [4]: 7%

Reference: ChEMBL document CHEMBL1147961, “Synthesis and biological evaluation of new 6-s-cis locked 1,2,25-trihydroxyprevitamin D3 analogues” (2007)
